Our source for the cytotoxicity values is ChEMBL document CHEMBL4513216, “Probing the Open Global Health Chemical Diversity Library for Multistage-Active Starting Points for Next-Generation Antimalarials” (ACS Infect Dis, 2020).

This series can be described thus: Toxicity liver stage against HepG2, at 10uM. Type of series: cell-based. On the set-up: test concentration 10 uM, cell line HepG2-A16-CD81EGFP. Conditions: human, HepG2-A16-CD81EGFP cells; read-out: INHIBITION
In short, it runs like this: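 Uninfected HepG2-A16-CD81EGFP cells, 3 × 10^3 per well, 1536-well, plated on prespotted compound at 10 μM final, parasite-free screening media added to match infected plates; puromycin 10 μM positive, DMSO 0.5% negative; run in parallel with 48 h PbLuc assay at 37 °C, 5% CO2; viability by CellTiter-Glo luminescence, normalized to controls.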

`COc1cccc(CNc2c(C)cnc3c2c(=O)n(C)c(=O)n3C)c1`: the cytotoxicity at 10 µM was found to be 21.1%. As for `O=C(C1=CCCC1)N1CCC2(CC1)CC(Oc1cccnc1)CO2` (stereo not given), the cytotoxicity at 10 µM was -1.58%. With `Cc1cc(N2CCC(c3nccn3Cc3cscn3)CC2)ccn1` the figure was -4.72%; with `CCN(CCO)C[C@@H]1CN(C(=O)c2ccc(C)s2)C[C@@H]1CO`, 12.1%; with `Cc1nc(C2CCCN(C(=O)c3ccc(Cl)cn3)C2)no1` (stereo not given), -10.4%.

Turning to `CCCNC(=O)COc1cc(C)c2c(C)nn(-c3ccccc3)c2n1`, the cytotoxicity at 10 µM was -0.295%.

As to `Cc1cccc(C2(C(=O)NCCCn3cccn3)CC2)c1`, the cytotoxicity at 10 µM was -7.66%. Then `Cc1ccc(S(=O)(=O)N2CC[C@@H](O)C2)c(F)c1`, with -10.2%; and `Cc1nc(C(=O)NC2CCN(CCOc3ccc(Br)cc3)CC2)cs1`, with 13%; and `Cc1cc(=O)n2c(n1)SCC2CC(=O)NCc1cc(-c2ccco2)on1` (stereo not given), with -15.6%. With `COCCCN1CCN(CC2CCCO2)CC1` (stereo not given) the figure was -13.5%; with `CC(C)=CCN1C(=O)[C@@H]2CC[C@H]1CN(Cc1cccnc1N)C2`, 12.3%. With `O=C(CCNc1ncccn1)NCc1csc(Br)c1` the figure was 5.15%. On to `CC(=O)NCC(=O)N1Cc2nccn2CC(COc2cccnc2)C1` (stereo not given), for which the cytotoxicity at 10 µM was -2.6%. With `Cc1cnccc1-n1nc(C(C)C)nc1CCc1cnccn1` the figure was 1.92%; with `COc1c(F)cc(-c2cccc3c2OC(CN)C3)cc1F` (stereo not given), -53.7%; with `COc1ccc(CN(C)c2ccc(-c3nccn3C)nn2)cc1OC`, -3.32%. With `COCCn1cnc2ccc(NC(=O)C(C)C)cc2c1=O` the figure was -9.46%. As to `Cc1csc(CN2CCn3c(COc4cccnc4)cnc3C2C)n1` (stereo not given), the cytotoxicity at 10 µM is -98.4%. With `CN(C)C(=O)CN1C(=O)[C@@H]2CC[C@H]1CN(Cc1ccccc1C#N)C2` the figure was 1.22%; with `c1cnc(N2CCO[C@H]3CN(CC4CCOC4)C[C@H]32)cn1` (stereo not given in full), -104%; with `Cc1cc(C[C@@H]2COC[C@@H]2NC(=O)CN2CCc3ccccc3C2)on1`, 6.7%. For `Cc1ncc2c(n1)CN(Cc1nc3c(F)cccc3[nH]1)CC2`, the cytotoxicity at 10 µM is -4.74%. Then `Cc1cccc(CN2CCC(c3nnsc3S(C)(=O)=O)CC2)c1`, with 1.86%. With `CC(C)Cc1nc(CN2CC(=O)N(C)c3ccccc3C2=O)no1` the figure was -6.7%; with `COc1ccc([C@@H]2CN(c3cc(OC)ncn3)C[C@H]2N(C)C)cc1`, 6.98%; with `CCOCC(=O)N1CCC(CSCc2ccco2)CC1`, -7.36%.

As to `CCc1cc(CN(C)C(=O)C2CC(=O)N(c3cccc(O)c3)C2)on1` (stereo not given), the cytotoxicity at 10 µM was -1.72%.

With `CCC1=N[C@@]2(CC[C@@H]3CN(C(=O)NCc4ccccc4)C[C@@H]32)C(=O)N1`, the cytotoxicity at 10 µM is -10.3%. For the molecule `c1ccc(C2CCCN2Cc2nc(-c3cnccn3)no2)nc1` (stereo not given), the cytotoxicity at 10 µM is -0.5%. With `Cc1cccc(COc2ccc(NC(=O)C(C)NC(N)=O)c(C)c2)c1` (stereo not given) the figure was -28%; with `CCn1ncc(NC(=O)CCn2ncc3c(Cl)cccc32)c1C`, 7.74%. With `COc1ccccc1CC(=O)NC(C)c1nc2cccnc2n1C(C)C` (stereo not given) the figure was -43.8%; with `COc1ccc(F)c(-c2cc(C(=O)NC3CC3)ccn2)c1`, -1.36%.

As to `CC(O)CN(C)S(=O)(=O)c1ccc(C#N)cc1F` (stereo not given), the cytotoxicity at 10 µM is -6.67%. Then `CCOCC(=O)N1C[C@@H]2CC[C@H]1CN(C(=O)c1ccncc1)C2`, with 0.0793%; and `CN(C)S(=O)(=O)N1CCN(c2cc(-n3cccc3)ncn2)CC1`, with 0.781%; and `COc1ccc(C(=O)N2CCC(Oc3ccccc3)(C(=O)O)CC2)o1`, with 11.6%.

Take `COCC(=O)N1CCC(c2noc3nc(C)cc(C(F)(F)F)c23)CC1`: the cytotoxicity at 10 µM is 2.78%. Regarding `O=C(CN1CCC(c2nnc(C(F)(F)F)o2)CC1)Nc1cccnc1`, the cytotoxicity at 10 µM is -2.46%.

On to `Cc1nc(N2CCCC2)ncc1C(=O)Nc1ccc(Br)cc1`, for which the cytotoxicity at 10 µM is -1.85%.

On to `Cc1nn(C)c2c(N(C)Cc3cccs3)nc(C3CC3)nc12`, for which the cytotoxicity at 10 µM is -126%. Then `O=C(CCC(=O)Nc1nnc(C(F)(F)F)s1)NCC1CCCO1` (stereo not given), with 4.65%.

Take `Cc1c(C2CC2)n[nH]c1NC(=O)C1CCCN(C(=O)NCC(C)C)C1` (stereo not given): the cytotoxicity at 10 µM was 13.9%.

Consider `Cn1cc(C(=O)N2CCN(Cc3ccsc3)CC2)cn1`, for which the cytotoxicity at 10 µM was -10%. With `O=C(CCc1ncc(-c2ccc(F)cc2)o1)NCCN1CCOCC1` the figure was 10.6%. Consider `CC(C)NC(=O)O[C@H]1COCCN(c2nc3ccccc3s2)C1`, for which the cytotoxicity at 10 µM is -1.27%. On to `CCC[C@@H]1CN(c2ncnc3sccc23)C[C@H]1C(=O)O`, for which the cytotoxicity at 10 µM is 1.96%.

Turning to `CC(NC(=O)Nc1ccc(F)c(F)c1)c1nc[nH]n1` (stereo not given), the cytotoxicity at 10 µM was 0.185%. With `CCCN1CC2(CCN(c3ncc(F)cn3)CC2)CC1C(=O)O` (stereo not given) the figure was -1.71%. Consider `CCc1nc(C2CCCN2CC(=O)NCCOc2ccccc2)no1` (stereo not given), for which the cytotoxicity at 10 µM was -16.4%. Then `COCC(=O)N1CCC(c2nc3ccc(-c4ccncc4)cn3n2)CC1`, with 10.2%; and `O=C(c1ccc(S(=O)(=O)NCC(F)F)cc1)N1C[C@H]2CNC[C@H]2C1`, with -13%; and `COCCN1C(=O)[C@@H]2CC[C@H]1CN(S(=O)(=O)c1cccc(Cl)c1)C2`, with 20.5%.

As for `C[C@@H]1CN(C2(C(=O)N3CCNCC3)Cc3ccccc3C2)C[C@H](C)O1`, the cytotoxicity at 10 µM is -4.17%. Turning to `CCC(Oc1ccccc1)c1nn2c(CN(CC)CC)nnc2s1` (stereo not given), the cytotoxicity at 10 µM was 4.91%. With `Cc1ccc(NCCCNC(=O)NCc2c(C)cc(C)[nH]c2=O)nc1` the figure was -45.2%; with `Cn1cc(C[C@H]2[C@H](O)CCN2Cc2ccc3c(c2)OCO3)cn1`, -80.5%. On to `Cc1nc(CCNC(=O)NCC(O)c2cccc(Cl)c2)cs1` (stereo not given), for which the cytotoxicity at 10 µM was 14%.

Regarding `Cc1n[nH]c(C)c1Sc1ccccc1NC(=O)N1CCOCC(O)C1` (stereo not given), the cytotoxicity at 10 µM is -2.42%. For `CN(CCO)C1CCN(c2ncc3c(n2)CCN3c2ccccc2)CC1`, the cytotoxicity at 10 µM was -2.3%.

As to `CN1CCN(C2CCN(C(=O)CCC3CCCC3)CC2)CC1`, the cytotoxicity at 10 µM worked out at 6.35%. With `CN(C)Cc1cc(=O)n2c(n1)CN(C(=O)Cc1cccs1)CCC2` the figure was -2.8%.

In the case of `Cc1cnc(C)c(-c2cc(O)c3c(c2)CN(c2ncccn2)CCO3)n1`, the cytotoxicity at 10 µM turned out to be 6.13%.

On to `CC(C)c1nc(C(=O)N2CCOCC2CC(=O)c2ccco2)c[nH]1` (stereo not given), for which the cytotoxicity at 10 µM was determined as 0.769%. Regarding `CN1C[C@H]2CC[C@@H](CC1=O)N2C(=O)c1cc2ccccc2[nH]c1=O`, the cytotoxicity at 10 µM is -7.66%.

On to `CCCn1nc(C)c(CNC(=O)C2COc3ccc(OC)cc3C2)c1C` (stereo not given), for which the cytotoxicity at 10 µM is -7.79%. Turning to `COCc1cc(CNc2cnn(CC(F)F)c2)ccc1OC`, the cytotoxicity at 10 µM was -7.58%. With `CN(Cc1nnn(CC2CC2)n1)C(=O)c1ccccc1` the figure was 0.889%; with `c1cncc(CCc2nc(C3CC3)nn2-c2ccc3c(c2)OCCO3)c1`, -0.833%. With `COc1ccc(C(=O)NCC(c2cccn2C)N2CCCC2)cc1OC` (stereo not given) the figure was 6.86%; with `O=C(c1cccnc1O)N1CCCC2(C=Cc3ccccc3O2)CC1` (stereo not given), 9.02%; with `CC(C)c1ccc(C#N)c(N2CC(C)(C)[C@@](C)(O)C2)n1`, 2.71%. Then `O=c1cc2c(nn1CN1CCN(c3cccc(Cl)c3)CC1)CCC2`, with -3.19%; and `Cc1ccn2ncc(C(=O)N3CCCC(c4noc(C)n4)C3)c2n1` (stereo not given), with -7.29%; and `c1cc(-c2cnccn2)cc(-c2ccn(CCN3CCCC3)n2)c1`, with -11.5%. `Cc1nc(CCNC(=O)C2CC(=O)N(C(C)(C)C)C2)sc1Cl` (stereo not given): the cytotoxicity at 10 µM was 16.8%. With `O=C1CSC(c2ccc(Cl)cc2Cl)c2c(n(C3CCOCC3)[nH]c2=O)N1` (stereo not given) the figure was -7.92%.

With `CC(CN1CCCC1=O)NC(=O)Nc1ccccc1Cn1cccn1` (stereo not given), the cytotoxicity at 10 µM was -1.33%. With `Cc1cccc(NC(=O)CCC(=O)NCC(=O)c2ccccc2F)c1` the figure was -6.56%; with `COCCOCC(=O)NCCCOC1CCCc2ccccc21` (stereo not given), 4.15%. Then `OCC1N(Cc2ccc(F)cc2)C2CCC1(O)CC2` (stereo not given), with 8.05%; and `O=C(c1ccc(Cn2cccc2)cc1)N1CCN(CCO)CC1`, with -3.69%. As for `c1ccc(C2CCCCN2Cc2nc(-c3cnccn3)no2)nc1` (stereo not given), the cytotoxicity at 10 µM was -8.04%. Then `CCOCCC(=O)N1CCN(CC(C)O)CC1` (stereo not given), with 6.7%. Take `CN(C)c1ccc(-c2cc(C(=O)O)cc(S(=O)(=O)NC3CC3)c2)cc1`: the cytotoxicity at 10 µM was 16.5%. Then `CC(C)c1nc(C2CCCN(C(=O)CCCn3cccn3)C2)no1` (stereo not given), with -1.36%; and `Cc1c(C(C)NCc2cnn(C)c2)cnn1-c1ccccc1` (stereo not given), with -5.78%; and `COCCC(=O)N1CCC2(CCCN2Cc2cccc(Cl)c2)C1` (stereo not given), with 10.6%. With `CC(C)CCNC(=O)c1ccc(Cl)c(NS(C)(=O)=O)c1` the figure was 2.2%.

As to `COCc1ccccc1C(=O)N1CCCC1Cn1nc(C)cc1C` (stereo not given), the cytotoxicity at 10 µM is -3.98%. Then `CS(=O)(=O)c1ccc(OCCNCc2c(F)cccc2F)cc1`, with -7.12%.

In the case of `CCn1nc(C)c2ncnc(NCCCN3CCOCC3)c21`, the cytotoxicity at 10 µM stood at 2.06%. With `CCN(Cc1noc(CC(C)C)n1)Cc1cccc(F)c1O` the figure was -44%; with `c1cncc(N2CC[C@@H]3CN(CC4CC4)C[C@@H]3C2)c1`, -4.74%.
